Results published in ChEMBL document CHEMBL1144910, “S-acyl-2-thioethyl aryl phosphotriester derivatives of AZT: synthesis, antiviral activity, and stability study” (J Med Chem, 2003).
pEC50: −log10 of the molar value.

Key:
CEM-SS [1] = assay: Cytotoxic concentration required to reduce the viability […] by 50% in CEM-SS cells; format: functional; conditions: Homo sapiens
How it was run: (§1)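 Viability measured in uninfected cells of each line; CC50 is the concentration reducing viability by 50%. Values are averages of at least three separate experiments, with variation under standard operating procedures below ±10%.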

CEM-SS [2] = assay: Effective concentration required to inhibit the replication of HIV-1 by 50% in CEM-SS cells; format: functional, cell-based; conditions: Homo sapiens
How it was run: (§2)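 Cells infected with HIV-1; EC50 is the concentration inhibiting viral replication by 50%. Values are averages of at least three separate experiments, with variation below ±10%.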

CCRF-CEM [3] = assay: Cytotoxic concentration required to reduce the viability […] by 50% in CEM/TK cells; format: functional; conditions: Homo sapiens; how it was run: as §1
CCRF-CEM [4] = assay: Effective concentration required to inhibit the replication of HIV-1 by 50% in CEM/TK cells; format: functional, cell-based; conditions: Homo sapiens; how it was run: as §2
MT4 [5] = assay: Cytotoxic concentration required to reduce the viability […] by 50% MT-4 cells; format: functional; conditions: Homo sapiens; how it was run: as §1
MT4 [6] = assay: Effective concentration required to inhibit the replication of HIV-1 by 50% in MT-4 cells; format: functional, cell-based; conditions: Homo sapiens; how it was run: as §2
[7] = In vitro Apparent partition coefficients of mixed aryl phosphodiester was determined; format: physicochemical; conditions: octanol/water
How it was run: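 Apparent log P by an adapted shake-flask method, partitioning between 1-octanol and 0.02 M potassium phosphate buffer at pH 7.2. Each compound was run in triplicate.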

[8] = Half-life was determined for the compound in cell extracts (CE); format: ADME
How it was run: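 Total CEM-SS cell extracts, 37 °C, phosphotriester at 50 µM initial concentration. Samples analysed by on-line ISRP-cleaning HPLC (C18, acetonitrile gradient in 20 mM triethylammonium acetate pH 6.9, 267 nm). Products identified by HPLC-ESI-MS and/or co-injection. Relative amounts taken from peak areas. Half-lives derived from pseudo-first-order rate constants fitted by mono- or polyexponential regression.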

[9] = Half-life was determined for the compound in cell extracts pre-incubated with EDTA; stable; format: ADME
[10] = Half-life was determined for the compound in heat inactivated cell extracts; stable; format: ADME
[11] = Half-life was determined for the compound in cell extracts pre-incubated with EDTA; format: ADME

half-life [8] | T1/2 [9] | T1/2 [10] | half-life [11] | SMILES | CC50 (CEM-SS [1]) | pEC50 (CEM-SS [2]) | CC50 (CCRF-CEM [3]) | pEC50 (CCRF-CEM [4]) | CC50 (MT4 [5]) | pEC50 (MT4 [6]) | logD [7]
 |  |  |  | Cc1cn([C@H]2C[C@H](N=[N+]=[N-])[C@@H](COP(=O)(OCCSC(=O)C(C)(C)C)Oc3ccc(C[C@H](NC(=O)OC(C)(C)C)C(=O)N(C(=O)OC(C)(C)C)C(=O)OC(C)(C)C)cc3)O2)c(=O)[nH]c1=O (stereo not given in full) | > 10 µM | 7.31 | > 10 µM | 5.40 | > 10 µM | 7.47 | 5
 |  |  |  | Cc1cn([C@H]2C[C@H](N=[N+]=[N-])[C@@H](COP(=O)(OCCSC(=O)C(C)(C)C)Oc3ccc(C[C@H](N)C(N)=O)cc3)O2)c(=O)[nH]c1=O (stereo not given in full) | > 10 µM | 8.70 | > 10 µM | 5.40 | > 10 µM | 7.80 | 1.27
68 h | stable | stable |  | Cc1cn([C@H]2C[C@H](N=[N+]=[N-])[C@@H](COP(=O)(O)Oc3ccc(C[C@H](N)CO)cc3)O2)c(=O)[nH]c1=O.Cl |  |  |  |  |  |  | 
 |  |  |  | CC(=O)N[C@@H](Cc1ccc(OP(=O)(OCCSC(=O)C(C)(C)C)OC[C@H]2O[C@@H](n3cc(C)c(=O)[nH]c3=O)C[C@@H]2N=[N+]=[N-])cc1)C(N)=O (stereo not given in full) | > 10 µM | 7.09 | > 10 µM | 5.10 | > 10 µM | 7.18 | 1.52
 |  |  |  | Cc1cn([C@H]2C[C@H](N=[N+]=[N-])[C@@H](COP(=O)(OCCSC(=O)C(C)(C)C)Oc3ccc(C[C@@H](CO)NC(=O)OC(C)(C)C)cc3)O2)c(=O)[nH]c1=O (stereo not given in full) |  | 7.77 | > 10 µM | 5.40 | > 10 µM | 7.36 | 2.5
 |  |  |  | Cc1cn([C@H]2C[C@H](N=[N+]=[N-])[C@@H](COP(=O)(OCCSC(=O)C(C)(C)C)Oc3ccc(C[C@H](N)C(=O)O)cc3)O2)c(=O)[nH]c1=O (stereo not given in full) | > 100 µM | 8.22 | > 100 µM | 4.54 | > 10 µM | 7.12 | 0.25
 |  |  |  | CC(=O)N(C(=O)OC(C)(C)C)[C@@H](Cc1ccc(OP(=O)(OCCSC(=O)C(C)(C)C)OC[C@H]2O[C@@H](n3cc(C)c(=O)[nH]c3=O)C[C@@H]2N=[N+]=[N-])cc1)C(=O)N(C(=O)OC(C)(C)C)C(=O)OC(C)(C)C (stereo not given in full) | > 10 µM | 7.82 | > 10 µM | 5.22 | > 10 µM | 7.49 | 5.8
 |  |  |  | Cc1cn([C@H]2C[C@H](N=[N+]=[N-])[C@@H](COP(=O)(OCCSC(=O)C(C)(C)C)Oc3ccc(C[C@H]4COC(C)(C)N4C(=O)OC(C)(C)C)cc3)O2)c(=O)[nH]c1=O (stereo not given in full) | > 10 µM | 7.51 | > 10 µM | 5.05 | > 10 µM | 7.01 | 3.7
12.8 h | stable | stable |  | Cc1cn([C@H]2C[C@H](N=[N+]=[N-])[C@@H](COP(=O)(O)Oc3ccc(C[C@H](N)C(=O)O)cc3)O2)c(=O)[nH]c1=O.Cl |  |  |  |  |  |  | 
19.3 h |  | stable | 166 h | CC(=O)N[C@@H](Cc1ccc(OP(=O)(O)OC[C@H]2O[C@@H](n3cc(C)c(=O)[nH]c3=O)C[C@@H]2N=[N+]=[N-])cc1)C(N)=O.Cl |  |  |  |  |  |  | 
 |  |  |  | Cc1cn([C@H]2C[C@H](N=[N+]=[N-])[C@@H](CO)O2)c(=O)[nH]c1=O [ZIDOVUDINE] | > 100 µM | 8.52 | > 100 µM | < 4.00 | > 100 µM |  | 0.06
 |  |  |  | Cc1cn([C@H]2C[C@H](N=[N+]=[N-])[C@@H](COP(=O)(OCCSC(=O)C(C)(C)C)Oc3ccc(C[C@H](N)CO)cc3)O2)c(=O)[nH]c1=O (stereo not given in full) | > 100 µM | 8.15 | > 100 µM | 5.15 | > 100 µM | 7.74 | 0.64
